The nature of series [1]: Neurotoxicity in Kunming mouse assessed as motor impairment rate at 250 mg/kg, po after 1 hr by rotarod test. As to conditions: in vivo. In kind it is toxicity, organism-based. Put shortly:
(§1)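 Male KM mice dosed intragastrically with compound freshly suspended in 0.5% CMC-Na. Rotarod performance scored 1 h after dosing as the fraction of animals showing motor impairment. Fisher's exact test versus vehicle; TD50 from nonlinear dose−response fit.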
A general note: The rotarod test checks motor coordination on a turning rod.

For series [2], the target named is Potassium voltage-gated channel subfamily KQT member 2/member 3 (Rattus norvegicus) (UniProt O88943+O88944). In words: Agonist activity at rat KCNQ2/3 channel expressed in CHO cells assessed as shift of half voltage of maximal activation at 10 uM by patch clamp method. In kind it is cell-based. The following applies: filed as agonist. A digest of the protocol:
(§2)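 Whole-cell patch clamp at room temperature on CHO cells (DMEM/F12, 10% FBS) transiently co-transfected with EGFP and hKCNQ1, rKCNQ2, rKCNQ3 A278T, hKCNQ4 or hKCNQ5; KCNQ2/3 at 1:1 cDNA ratio. Pipette solution 145 mM KCl, 5 mM MgATP, pH 7.3; bath 140 mM NaCl, 5 mM KCl, pH 7.4, under perfusion. V1/2 from Boltzmann fits; I/I0 is current amplitude with versus without compound; n = 4−6.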
For orientation: The patch-clamp technique gives a direct electrical read-out from membranes.

In the next series the target is Cytochrome P450 3A4 (Homo sapiens, UniProt P08684). Briefly: Time dependent inhibition of human liver microsome CYP3A4 preincubated for 0.5 hrs in presence or absence of NADPH followed by midazolam addition by LC-MS/MS method. It counts as ADME, microsomes. Put shortly:
(§3)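 Human liver microsomes preincubated 0.5 h with 0.10–50 μM test compound, with or without NADPH, then CYP-specific probe substrate added and incubation continued. Metabolite measured by LC-MS/MS; % activity remaining relative to no-compound control; IC50 fitted by Probit model. For CYP3A4, midazolam 1′-hydroxylation and testosterone 6β-hydroxylation were read separately.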
(Liver microsomes are vesicles of endoplasmic reticulum, rich in cytochrome P450 enzymes.)

In a further series the test system is CHO. In words: Agonist activity at rat KCNQ3 A278T mutant expressed in CHO cells assessed as shift of half voltage of maximal activation at 0.1 uM by patch clamp method. In kind it is cell-based. The following applies: filed as agonist. Put shortly: as §2
Series [3] in a line: AUC(0 to t) in Kunming mouse plasma at 2 mg/kg, iv measured upto 24 hrs by LC-MS/MS method. In kind it is ADME, organism-based. Details: time < 24 hrs, dose 2 mg/kg, route iv. A digest of the protocol: (§4)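 KM male mice (18−24 g), fasted 12 h before and 2 h after dosing. HN37 given orally at 5 mg/kg in 5% DMSO/5% Tween 80/90% saline, or iv at 2 mg/kg after dilution in saline with 1% Tween 80; n = 3 per time point. Blood sampled 0.25–24 h (from 0.083 h after iv); whole brain taken after oral dosing. Plasma and brain extracted with acetonitrile, quantified by LC−MS/MS; AUC0−t by trapezoidal method.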

Series [4] can be described thus: Metabolic stability in rat liver microsomes assessed as intrinsic clearance. In kind it is ADME, Microsome. The following applies: read-out: CLH.
The target of the next series is Cytochrome P450 2C8 (Homo sapiens, UniProt P10632). In words: Time dependent inhibition of human liver microsome CYP2C8 preincubated for 0.5 hrs in presence of NADPH followed by substrate addition by LC-MS/MS method. It counts as ADME, microsomes. A digest of the protocol:
as §3

Series [5] concerns the target Potassium voltage-gated channel subfamily KQT member 2 (Rattus norvegicus) (UniProt O88943). In words: Potency index, ratio of retigabine EC50 to test compound EC50 for agonist activity at rat KCNQ2 channel expressed in CHO cells by patch clamp method. It counts as cell-based.
Series [6] concerns the target Potassium voltage-gated channel subfamily KQT member 5 (Homo sapiens) (UniProt Q9NR82). Briefly: Agonist activity at human KCNQ5 channel expressed in CHO cells assessed as amplitude change of outward current at 0.1 uM by patch clamp method. In kind it is cell-based. The following applies: filed as agonist. Put shortly: as §2
Series [7] is described as follows: Tmax in Sprague-Dawley rat at 20 mg/kg, po measured upto 24 hrs by LC-MS/MS method. It counts as ADME, organism-based. The following applies: in vivo. Put shortly:
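Male SD rats (180–220 g) dosed orally at 2, 6 and 20 mg/kg, handled like the mice: fasting, 5% DMSO/5% Tween 80/saline vehicle, acetonitrile extraction, LC-MS/MS of plasma. In a separate set at 6 mg/kg p.o., blood and brain were sampled together.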

Another series has as its target CYP1A2 (Homo sapiens, UniProt P05177). In words: Inhibition of human liver microsome CYP1A2 at 0.10 to 50 uM preincubated with NADPH for 0.5 hrs followed by substrate addition by LC-MS/MS method relative to control. In kind it is ADME. As to conditions: liver microsomes, dose 0.1-50 µM.
The target of another series is Cytochrome P450 2B6 (Homo sapiens, UniProt P20813). Briefly: Time dependent inhibition of human liver microsome CYP2B6 preincubated for 0.5 hrs in absence of NADPH followed by substrate addition by LC-MS/MS method. In kind it is ADME, microsomes. A digest of the protocol:
as §3

Series [8] is described as follows: Metabolic stability in human liver microsomes assessed as half life. It counts as ADME, Microsome.
The nature of series [9]: Half life in Kunming mouse plasma at 2 mg/kg, iv measured upto 24 hrs by LC-MS/MS method. In kind it is ADME, organism-based. A digest of the protocol: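 Male KM mice (n = 3 per time point) given 2 mg/kg i.v. in normal saline with 1% Tween 80, diluted from the oral formulation. Retro-orbital plexus blood taken at 0.083–24 h. Plasma extracted with acetonitrile plus internal standard and assayed by LC−MS/MS.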

The target in the next series is CYP2C19 (Homo sapiens, UniProt P33261). In words: Inhibition of human liver microsome CYP2C19 at 0.10 to 50 uM preincubated with NADPH for 0.5 hrs followed by substrate addition by LC-MS/MS method relative to control. In kind it is ADME. The following applies: liver microsomes, dose 0.1-50 µM.
CYP2C19, sequence (P33261 whole entry): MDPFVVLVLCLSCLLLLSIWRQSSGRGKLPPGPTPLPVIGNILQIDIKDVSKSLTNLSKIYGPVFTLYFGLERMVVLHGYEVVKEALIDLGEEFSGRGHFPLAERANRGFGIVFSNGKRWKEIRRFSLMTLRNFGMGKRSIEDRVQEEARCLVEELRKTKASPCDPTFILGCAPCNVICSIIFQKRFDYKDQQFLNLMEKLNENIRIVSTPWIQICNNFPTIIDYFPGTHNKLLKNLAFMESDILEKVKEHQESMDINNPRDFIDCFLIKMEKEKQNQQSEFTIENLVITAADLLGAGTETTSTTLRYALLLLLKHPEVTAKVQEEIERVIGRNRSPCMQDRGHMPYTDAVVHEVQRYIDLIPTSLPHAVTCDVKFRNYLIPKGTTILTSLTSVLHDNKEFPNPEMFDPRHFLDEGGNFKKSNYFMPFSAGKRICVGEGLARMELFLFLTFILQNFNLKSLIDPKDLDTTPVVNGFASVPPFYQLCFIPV
A short description of series [10]: Cmax in Kunming mouse brain at 5 mg/kg, po measured upto 24 hrs by LC-MS/MS method. It counts as ADME, organism-based. Details: dose 5 mg/kg, time < 24 hrs, route po. A digest of the protocol: as §4
A short description of series [11]: AUC(0 to t) in Sprague-Dawley rat at 2 mg/kg, po measured upto 24 hrs by LC-MS/MS method. Details: dose 2 mg/kg, time < 24 hrs, route po. In kind it is ADME, organism-based. The following applies: in vivo. A digest of the protocol: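 Male SD rats (180−220 g) dosed orally at 2, 6 or 20 mg/kg in escalating fashion, handled as in the mouse study: 12 h fast, acetonitrile extraction of plasma, LC−MS/MS quantification. AUC0−t by trapezoidal method to the last measurable concentration.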

Series [12] is described as follows: Neurotoxicity in Kunming mouse assessed as motor impairment rate at 200 mg/kg, po after 1 hr by rotarod test. In kind it is toxicity, organism-based. As to conditions: in vivo. Put shortly: as §1

The term IC50 denotes the concentration that gives 50% inhibition. Usually AUC(0-t) stands for exposure summed from dosing to a finite time, without extrapolation to infinity. Low values mean low exposure, high ones high exposure. The Tmax is the time from dosing to the highest level. Usually inhibition stands for the relative decrease from the control value, in per cent. Read a low inhibition as a weak effect. As a reminder, the half-life is how long it takes for the measured level to halve. As usually defined, the Cmax is the peak of the concentration-time curve.

Potassium voltage-gated channel subfamily KQT member 2 (Rattus norvegicus), sequence (O88943 whole entry): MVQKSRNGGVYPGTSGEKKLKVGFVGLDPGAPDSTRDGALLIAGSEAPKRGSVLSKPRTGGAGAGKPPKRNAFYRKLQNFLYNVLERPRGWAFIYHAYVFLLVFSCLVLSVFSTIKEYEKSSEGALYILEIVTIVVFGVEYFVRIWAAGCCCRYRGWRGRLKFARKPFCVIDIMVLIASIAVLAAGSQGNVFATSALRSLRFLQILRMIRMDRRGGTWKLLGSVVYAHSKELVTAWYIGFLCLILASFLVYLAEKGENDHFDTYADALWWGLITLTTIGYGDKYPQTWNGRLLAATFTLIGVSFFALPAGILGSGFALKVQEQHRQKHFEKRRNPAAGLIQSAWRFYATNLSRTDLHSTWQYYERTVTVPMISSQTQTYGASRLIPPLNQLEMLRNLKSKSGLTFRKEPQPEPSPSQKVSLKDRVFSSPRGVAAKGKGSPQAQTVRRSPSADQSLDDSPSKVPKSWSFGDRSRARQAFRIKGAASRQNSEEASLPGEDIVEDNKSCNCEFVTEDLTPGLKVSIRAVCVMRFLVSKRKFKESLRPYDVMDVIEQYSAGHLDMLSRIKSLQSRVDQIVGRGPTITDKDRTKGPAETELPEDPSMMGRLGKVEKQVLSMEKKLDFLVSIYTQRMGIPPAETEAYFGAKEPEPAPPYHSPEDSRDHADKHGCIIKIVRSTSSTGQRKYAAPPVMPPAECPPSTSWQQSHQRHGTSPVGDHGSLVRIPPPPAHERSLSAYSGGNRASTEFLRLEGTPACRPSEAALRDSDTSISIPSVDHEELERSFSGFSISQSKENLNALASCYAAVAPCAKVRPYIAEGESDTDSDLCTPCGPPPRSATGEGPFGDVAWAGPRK
CYP1A2, sequence (P05177 whole entry): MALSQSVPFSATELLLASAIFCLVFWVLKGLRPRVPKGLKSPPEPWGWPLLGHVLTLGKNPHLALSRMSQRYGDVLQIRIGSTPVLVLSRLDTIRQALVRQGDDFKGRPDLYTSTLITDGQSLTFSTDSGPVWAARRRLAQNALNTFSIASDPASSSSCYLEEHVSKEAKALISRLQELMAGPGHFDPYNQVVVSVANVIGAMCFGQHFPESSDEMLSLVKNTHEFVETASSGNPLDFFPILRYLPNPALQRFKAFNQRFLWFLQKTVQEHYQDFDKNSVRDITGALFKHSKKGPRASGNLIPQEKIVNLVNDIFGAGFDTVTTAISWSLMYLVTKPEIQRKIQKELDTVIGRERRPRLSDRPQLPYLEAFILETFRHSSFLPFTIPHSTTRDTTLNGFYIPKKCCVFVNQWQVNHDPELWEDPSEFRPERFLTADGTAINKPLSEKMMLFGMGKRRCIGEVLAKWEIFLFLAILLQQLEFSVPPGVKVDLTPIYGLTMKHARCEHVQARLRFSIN
Cytochrome P450 3A4, sequence (P08684 whole entry): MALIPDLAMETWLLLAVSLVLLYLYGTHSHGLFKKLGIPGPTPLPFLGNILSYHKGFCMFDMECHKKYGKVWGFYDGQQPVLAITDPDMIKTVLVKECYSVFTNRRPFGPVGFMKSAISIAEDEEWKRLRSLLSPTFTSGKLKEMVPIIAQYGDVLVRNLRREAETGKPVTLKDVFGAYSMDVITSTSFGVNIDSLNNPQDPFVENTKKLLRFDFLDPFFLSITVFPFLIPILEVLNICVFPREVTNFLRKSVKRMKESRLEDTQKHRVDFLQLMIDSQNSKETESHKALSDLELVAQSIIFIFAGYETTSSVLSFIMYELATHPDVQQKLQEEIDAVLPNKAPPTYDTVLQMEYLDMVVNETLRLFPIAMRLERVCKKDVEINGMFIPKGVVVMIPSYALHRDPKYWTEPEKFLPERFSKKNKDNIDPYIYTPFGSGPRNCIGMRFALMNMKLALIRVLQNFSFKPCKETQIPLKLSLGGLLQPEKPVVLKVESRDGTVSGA
Cytochrome P450 2B6, sequence (P20813 whole entry): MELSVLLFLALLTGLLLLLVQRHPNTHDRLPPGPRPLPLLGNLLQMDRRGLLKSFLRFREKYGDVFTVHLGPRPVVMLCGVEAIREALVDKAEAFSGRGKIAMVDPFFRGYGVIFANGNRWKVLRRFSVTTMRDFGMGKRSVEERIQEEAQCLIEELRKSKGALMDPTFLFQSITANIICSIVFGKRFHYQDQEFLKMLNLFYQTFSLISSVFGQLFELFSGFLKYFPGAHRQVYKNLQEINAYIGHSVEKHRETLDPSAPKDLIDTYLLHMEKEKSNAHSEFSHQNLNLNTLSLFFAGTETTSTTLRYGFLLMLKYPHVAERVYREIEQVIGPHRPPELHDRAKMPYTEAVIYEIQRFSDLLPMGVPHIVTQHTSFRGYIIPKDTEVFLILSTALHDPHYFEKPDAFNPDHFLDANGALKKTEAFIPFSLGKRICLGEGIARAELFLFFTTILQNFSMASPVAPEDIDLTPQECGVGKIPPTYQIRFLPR
Potassium voltage-gated channel subfamily KQT member 5 (Homo sapiens), sequence (Q9NR82 whole entry): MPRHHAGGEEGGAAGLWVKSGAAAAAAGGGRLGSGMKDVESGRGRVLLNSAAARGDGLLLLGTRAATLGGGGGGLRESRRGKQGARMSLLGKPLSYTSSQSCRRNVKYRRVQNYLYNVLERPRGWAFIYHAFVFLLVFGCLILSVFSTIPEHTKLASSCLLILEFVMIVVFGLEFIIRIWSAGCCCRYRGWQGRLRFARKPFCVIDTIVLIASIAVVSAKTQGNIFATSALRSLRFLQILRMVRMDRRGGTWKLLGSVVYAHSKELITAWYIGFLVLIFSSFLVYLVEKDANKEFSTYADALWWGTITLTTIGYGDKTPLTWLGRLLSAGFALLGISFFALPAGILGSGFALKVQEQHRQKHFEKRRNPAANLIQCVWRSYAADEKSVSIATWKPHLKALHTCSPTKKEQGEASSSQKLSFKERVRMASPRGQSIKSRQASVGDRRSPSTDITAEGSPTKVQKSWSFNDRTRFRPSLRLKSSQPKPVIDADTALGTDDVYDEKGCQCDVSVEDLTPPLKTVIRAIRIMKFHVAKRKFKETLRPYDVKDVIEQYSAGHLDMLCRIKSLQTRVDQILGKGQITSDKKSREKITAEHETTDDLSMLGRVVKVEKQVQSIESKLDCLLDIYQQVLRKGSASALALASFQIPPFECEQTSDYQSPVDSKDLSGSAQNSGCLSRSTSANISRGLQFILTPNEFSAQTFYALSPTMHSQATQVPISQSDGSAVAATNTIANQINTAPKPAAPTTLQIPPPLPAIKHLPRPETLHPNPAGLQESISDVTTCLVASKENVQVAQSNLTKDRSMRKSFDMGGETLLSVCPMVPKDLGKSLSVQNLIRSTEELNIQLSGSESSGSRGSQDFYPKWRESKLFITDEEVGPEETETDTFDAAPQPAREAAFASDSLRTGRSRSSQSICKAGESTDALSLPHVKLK
Cytochrome P450 2C8, sequence (P10632 whole entry): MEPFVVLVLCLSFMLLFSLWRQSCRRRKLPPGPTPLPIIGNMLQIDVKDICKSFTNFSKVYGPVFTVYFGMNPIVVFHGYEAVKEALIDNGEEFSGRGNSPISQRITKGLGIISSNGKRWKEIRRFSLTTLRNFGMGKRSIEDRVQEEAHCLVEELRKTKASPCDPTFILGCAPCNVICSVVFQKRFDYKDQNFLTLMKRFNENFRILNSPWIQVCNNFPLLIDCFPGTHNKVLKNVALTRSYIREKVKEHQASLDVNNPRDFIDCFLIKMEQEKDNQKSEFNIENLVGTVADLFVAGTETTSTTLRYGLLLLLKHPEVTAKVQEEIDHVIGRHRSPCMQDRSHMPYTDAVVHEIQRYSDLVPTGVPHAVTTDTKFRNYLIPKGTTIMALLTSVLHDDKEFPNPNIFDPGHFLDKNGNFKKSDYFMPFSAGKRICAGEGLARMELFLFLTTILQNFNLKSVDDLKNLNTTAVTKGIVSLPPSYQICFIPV

As to `CCOC(=O)Nc1ccc(NCc2ccc(F)cc2)cc1N` [EZOGABINE], the results for the Activity in series [1] and in series [2] were 62.5% and -34.3 mV, respectively.

As to `C#CCN(Cc1ccc(F)cc1)c1cc(C)c(NC(=O)OC)c(C)c1`, the figures for the IC50 on Cytochrome P450 3A4, at Cytochrome P450 2C8 and at Cytochrome P450 2B6 were more than 50 µM, 35.2 µM and 141 µM, respectively. The Activity in the series on CHO is -43.1 mV; in series [6] it was 3.14; in series [12] it was 100%. In addition, the values for the AUC(0-t) at 24 h in series [3] and in series [11] were 531 ng·h/mL and 247 ng·h/mL, respectively. In series [4], the CLint scaled amounted to 105 mL/min/kg. Besides, the Ratio EC50 in series [5] stood at 55. The Tmax in series [7] came to 220 min. Also, the inhibition at 0.5 h, up to 50 µM against CYP1A2 and at CYP2C19 was less than 25% throughout. Moreover, the half-life was 27.7 min in series [8] and 48 min in series [9]. The compound further gave a Cmax in series [10] of 263 ng/mL.

Values taken from ChEMBL document CHEMBL5149984, “Discovery of HN37 as a Potent and Chemically Stable Antiepileptic Drug Candidate” (J Med Chem, 2021).
